Data set [1] concerns the target Epidermal growth factor receptor (Homo sapiens, UniProt P00533, T790M). As to the kind of experiment: Inhibition of recombinant human N-terminal GST-tagged EGFR T790M mutant (695-end residues) expressed in baculovirus infected Sf9 cells using poly (4:1 Glu, Tyr) peptide as substrate after 60 mins by ADP-Glo assay. Put shortly: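 ADP-Glo luminescent kinase assay in 1× kinase buffer with compounds at 0.1 to 1000 nM. The kinase reaction ran 60 min at room temperature, then ADP-Glo reagent stopped it and depleted ATP (40 min, RT). Detection reagent converted ADP to ATP for luciferase read-out (30 min, RT). IC50 came from curve fitting.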

The next data set deals with Ramos. As to the kind of experiment: Antiproliferative activity against human Ramos cells after 72 hrs by CCK8 assay. It is filed as functional, cell-based. In general terms: Formazan colour is commonly taken as a measure of viable cells.
Data set [2] addresses T1, Tyrosine-protein kinase JAK3 (Homo sapiens, UniProt P52333).
T1 sequence (P52333 whole entry): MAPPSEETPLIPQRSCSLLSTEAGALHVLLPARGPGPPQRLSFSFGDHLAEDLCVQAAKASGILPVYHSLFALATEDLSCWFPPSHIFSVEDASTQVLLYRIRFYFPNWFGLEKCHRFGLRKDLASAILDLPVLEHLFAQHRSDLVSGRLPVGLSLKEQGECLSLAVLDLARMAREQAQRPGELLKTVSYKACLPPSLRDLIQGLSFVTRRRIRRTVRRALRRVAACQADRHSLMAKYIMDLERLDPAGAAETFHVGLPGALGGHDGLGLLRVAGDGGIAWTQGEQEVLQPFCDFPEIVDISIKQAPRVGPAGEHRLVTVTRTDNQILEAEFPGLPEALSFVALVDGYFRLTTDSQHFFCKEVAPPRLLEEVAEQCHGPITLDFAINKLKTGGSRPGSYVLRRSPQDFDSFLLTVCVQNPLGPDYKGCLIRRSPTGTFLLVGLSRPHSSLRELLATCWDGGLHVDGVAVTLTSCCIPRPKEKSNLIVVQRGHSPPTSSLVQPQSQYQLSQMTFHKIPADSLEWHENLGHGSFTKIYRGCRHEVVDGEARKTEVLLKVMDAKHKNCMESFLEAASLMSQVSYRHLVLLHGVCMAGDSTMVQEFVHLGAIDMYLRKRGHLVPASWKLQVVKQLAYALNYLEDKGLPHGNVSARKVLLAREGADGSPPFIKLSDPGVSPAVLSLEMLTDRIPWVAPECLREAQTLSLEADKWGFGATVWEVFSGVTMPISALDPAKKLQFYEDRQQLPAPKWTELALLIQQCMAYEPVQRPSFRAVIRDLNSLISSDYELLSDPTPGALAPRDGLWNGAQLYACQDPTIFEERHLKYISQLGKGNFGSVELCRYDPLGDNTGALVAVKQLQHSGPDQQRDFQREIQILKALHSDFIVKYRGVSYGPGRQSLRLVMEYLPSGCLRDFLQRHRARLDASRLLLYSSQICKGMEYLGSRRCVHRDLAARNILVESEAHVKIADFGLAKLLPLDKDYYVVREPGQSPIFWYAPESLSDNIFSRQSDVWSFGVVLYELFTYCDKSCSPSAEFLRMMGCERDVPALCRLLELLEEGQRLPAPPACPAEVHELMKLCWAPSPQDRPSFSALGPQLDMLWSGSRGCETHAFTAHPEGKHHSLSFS
As to the kind of experiment: Inhibition of recombinant human N-terminal GST-tagged JAK3 (781-end residues) expressed in baculovirus infected Sf9 cells using poly (4:1 Glu, Tyr) peptide as substrate after 60 mins by ADP-Glo assay. Put shortly:
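ADP-Glo luminescent kinase assay with commercial JAK3 kinase enzyme system, in 1× kinase buffer, compounds at 0.1–1000 nM. The kinase reaction ran for 60 min at room temperature, followed by ADP-Glo reagent for 40 min to stop the reaction and deplete ATP, then detection reagent for 30 min. Luminescence was read and curves were fitted to give IC50.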

Data set [3] relates to NAMALVA. As to the kind of experiment: Antiproliferative activity against human NAMALWA cells after 72 hrs by CCK8 assay. It is filed as functional, cell-based. The method, boiled down: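 Cells seeded 3,000/well in RPMI-1640 with 10% FBS at 37 °C, 5% CO2, for 4 h, then exposed to compound for 72 h. Concentrations 1.25 to 40 µM, each in five replicates. Cell number set to give an absorbance of 0.5–1.2 at 450 nm. CCK-8 read-out at 450 nm; IC50 fitted by curve fitting; values are the mean of at least three separate experiments.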

Data set [4] concerns the target T2, Tyrosine-protein kinase BTK (Homo sapiens, UniProt Q06187). As to the kind of experiment: Inhibition of full length recombinant human N-terminal His-tagged BTK expressed in baculovirus infected Sf9 cells using poly (4:1 Glu, Tyr) peptide as substrate after 60 mins by ADP-Glo assay. Background: ADP-Glo first removes unused ATP, then detects ADP through luciferase.

For data set [5], the system named is Raji. As to the kind of experiment: Antiproliferative activity against human Raji cells after 72 hrs by CCK8 assay. The data set is classed as functional, cell-based.
Data set [6] relates to NAMALVA. As to the kind of experiment: Induction of apoptosis in human NAMALWA cells assessed as early apoptotic cells at 5 uM after 48 hrs by Annexin V-FITC/propidium iodide staining based flow cytometry (reference value: 0%). It is filed as functional. (In general: Flow cytometry measures light scatter and fluorescence of single cells or particles in a stream.)
In data set [7] the test system is NAMALVA. As to the kind of experiment: Induction of apoptosis in human NAMALWA cells assessed as morphological changes at 5 uM by acridine orange/ethidium bromide staining based phase contrast microscopic assay. The data set is classed as functional, cell-based.
In data set [8] the test system is NAMALVA. As to the kind of experiment: Induction of apoptosis in human NAMALWA cells assessed as necrotic cells at 5 uM after 48 hrs by Annexin V-FITC/propidium iodide staining based flow cytometry (reference value: 4.05%). It is filed as functional.
Data set [9] relates to NAMALVA. As to the kind of experiment: Induction of apoptosis in human NAMALWA cells assessed as late apoptotic cells at 5 uM after 48 hrs by Annexin V-FITC/propidium iodide staining based flow cytometry (reference value: 0%). It is filed as functional.
Data set [10] has as its target T2, Tyrosine-protein kinase BTK. As to the kind of experiment: Inhibition of BTK phosphorylation in human NAMALWA cells after 48 hrs by Western blot method. It is filed as cell-based. The method, boiled down: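 NAMALWA cells were treated at 1, 5 and 10 µM for 48 h and lysed; lysates were cleared at 14,000 g for 15 min at 4 °C. 50 µg protein was resolved on 8–12% SDS-PAGE and transferred to PVDF. The membrane was blocked in 5% skim milk for 2 h at room temperature, then probed overnight at 4 °C for BTK and p-BTK. Detection was by ECL.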

The subject of data set [11] is NAMALVA. As to the kind of experiment: Potency index, ratio of ibrutinib IC50 to compound IC50 for antiproliferative activity against human NAMALWA cells. The data set is classed as functional.
Data set [12] has as its system NAMALVA. As to the kind of experiment: Induction of apoptosis in human NAMALWA cells assessed as late apoptotic cells at 1 uM after 48 hrs by Annexin V-FITC/propidium iodide staining based flow cytometry (reference value: 0%). The data set is classed as functional.
In data set [13] the test system is Raji. As to the kind of experiment: Potency index, ratio of ibrutinib IC50 to compound IC50 for antiproliferative activity against human Raji cells. It is filed as functional.
For data set [14], the system named is NAMALVA. As to the kind of experiment: Induction of apoptosis in human NAMALWA cells assessed as necrotic cells at 1 uM after 48 hrs by Annexin V-FITC/propidium iodide staining based flow cytometry (reference value: 4.05%). The data set is classed as functional.
Data set [15] deals with NAMALVA. As to the kind of experiment: Induction of apoptosis in human NAMALWA cells assessed as necrotic cells at 2 uM after 48 hrs by Annexin V-FITC/propidium iodide staining based flow cytometry (reference value: 4.05%). It is filed as functional.
For data set [16], the system named is NAMALVA. As to the kind of experiment: Induction of apoptosis in human NAMALWA cells assessed as late apoptotic cells at 2 uM after 48 hrs by Annexin V-FITC/propidium iodide staining based flow cytometry (reference value: 0%). It is filed as functional.
The test system of data set [17] is NAMALVA. As to the kind of experiment: Induction of apoptosis in human NAMALWA cells assessed as early apoptotic cells at 1 uM after 48 hrs by Annexin V-FITC/propidium iodide staining based flow cytometry (reference value: 0%). It is filed as functional.
Data set [18] deals with NAMALVA. As to the kind of experiment: Induction of apoptosis in human NAMALWA cells assessed as early apoptotic cells at 2 uM after 48 hrs by Annexin V-FITC/propidium iodide staining based flow cytometry (reference value: 0%). The data set is classed as functional.
The next data set relates to PBMC. As to the kind of experiment: Cytotoxicity against human PBMC assessed as morphological changes at 5 to 20 uM after 24 hrs by acridine orange/ethidium bromide staining based phase contrast microscopic method. It is filed as cell-based. Put shortly:
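PBMC were isolated from a healthy adult 's venous blood (ACD anticoagulant) by Lymphoprep density separation, washed in PBS and seeded at 200,000–250,000 cells/well. Treated in RPMI-1640 with 10% FBS at 37 °C, 5% CO2, for 24 h, with five replicates per concentration. Morphology was checked by phase-contrast microscopy and AO/EB staining; live cells were counted manually in a counting chamber.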

pIC50: −log10 of the molar value. Calls of active or inactive are those of the source. No cut-off for these calls is given here.

A word on the pIC50: it is the IC50 on a negative log10 scale, so that one unit is a factor of ten.

Chain of Epidermal growth factor receptor (P00533 25-1210 T790M limits assumed): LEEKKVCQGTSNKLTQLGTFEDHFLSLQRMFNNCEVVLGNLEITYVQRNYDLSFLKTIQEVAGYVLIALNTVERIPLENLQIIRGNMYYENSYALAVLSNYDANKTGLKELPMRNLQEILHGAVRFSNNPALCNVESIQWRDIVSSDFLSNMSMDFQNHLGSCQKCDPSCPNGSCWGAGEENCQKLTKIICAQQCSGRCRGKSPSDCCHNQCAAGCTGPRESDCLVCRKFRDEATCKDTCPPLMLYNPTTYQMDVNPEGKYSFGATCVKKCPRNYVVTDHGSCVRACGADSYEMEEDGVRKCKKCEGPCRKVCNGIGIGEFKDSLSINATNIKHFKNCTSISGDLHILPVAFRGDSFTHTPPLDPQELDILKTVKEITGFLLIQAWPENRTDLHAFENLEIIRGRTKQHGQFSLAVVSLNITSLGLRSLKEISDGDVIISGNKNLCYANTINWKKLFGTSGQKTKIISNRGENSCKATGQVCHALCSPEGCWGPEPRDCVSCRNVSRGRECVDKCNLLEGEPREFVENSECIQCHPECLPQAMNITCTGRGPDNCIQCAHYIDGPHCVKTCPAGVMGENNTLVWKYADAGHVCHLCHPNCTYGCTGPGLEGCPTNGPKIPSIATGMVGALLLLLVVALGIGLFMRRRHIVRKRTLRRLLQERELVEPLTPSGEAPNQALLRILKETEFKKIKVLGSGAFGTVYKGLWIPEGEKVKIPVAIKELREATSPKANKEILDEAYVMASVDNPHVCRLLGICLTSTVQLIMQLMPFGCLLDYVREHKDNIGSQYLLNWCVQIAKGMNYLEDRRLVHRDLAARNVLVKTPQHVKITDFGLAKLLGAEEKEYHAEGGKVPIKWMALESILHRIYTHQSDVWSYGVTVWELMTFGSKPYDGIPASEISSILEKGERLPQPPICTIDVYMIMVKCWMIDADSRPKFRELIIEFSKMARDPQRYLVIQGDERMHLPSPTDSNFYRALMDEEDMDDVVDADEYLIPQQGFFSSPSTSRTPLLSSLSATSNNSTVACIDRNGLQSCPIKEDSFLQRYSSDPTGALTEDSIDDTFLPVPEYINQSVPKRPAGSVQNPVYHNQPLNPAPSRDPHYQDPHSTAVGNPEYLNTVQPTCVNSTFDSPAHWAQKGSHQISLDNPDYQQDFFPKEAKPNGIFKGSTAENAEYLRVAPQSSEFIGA
T2 sequence (Q06187 whole entry): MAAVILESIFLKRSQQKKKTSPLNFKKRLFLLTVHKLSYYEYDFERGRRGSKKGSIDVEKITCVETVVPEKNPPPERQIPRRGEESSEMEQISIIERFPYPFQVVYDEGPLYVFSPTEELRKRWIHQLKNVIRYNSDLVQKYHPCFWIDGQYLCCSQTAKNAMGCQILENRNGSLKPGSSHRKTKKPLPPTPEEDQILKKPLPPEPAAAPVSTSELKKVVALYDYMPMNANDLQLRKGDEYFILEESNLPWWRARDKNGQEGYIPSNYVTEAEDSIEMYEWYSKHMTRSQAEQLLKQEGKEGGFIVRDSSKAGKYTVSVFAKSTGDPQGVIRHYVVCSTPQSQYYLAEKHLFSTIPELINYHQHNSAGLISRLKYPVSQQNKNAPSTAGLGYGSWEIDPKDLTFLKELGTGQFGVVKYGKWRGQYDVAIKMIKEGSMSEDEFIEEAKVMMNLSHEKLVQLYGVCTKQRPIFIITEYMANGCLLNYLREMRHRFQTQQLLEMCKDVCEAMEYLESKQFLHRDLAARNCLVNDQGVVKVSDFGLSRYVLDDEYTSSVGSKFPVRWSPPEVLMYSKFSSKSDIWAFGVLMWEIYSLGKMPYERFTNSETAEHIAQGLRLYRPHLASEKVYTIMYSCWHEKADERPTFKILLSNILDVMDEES

On to `C=CC(=O)Nc1cccc(Nc2nc(Nc3ccc(OCC(=O)NC(C)C(=O)OC)cc3)ncc2Cl)c1` (stereo not drawn), for which the pIC50 in data set [1] is below 7.00; in the data set with Ramos, 4.39; in data set [2], below 6.30; in the data set with NAMALVA [3] it was 4.53; in data set [4] it was 8.06; with Raji [5], 4.60.

Turning to `C=CC(=O)N1CCC[C@@H](n2nc(-c3ccc(Oc4ccccc4)cc3)c3c(N)ncnc32)C1` [IBRUTINIB], the Activity was 4.06% in the data set on NAMALVA [6], 0.73% in the data set on NAMALVA [8] and 5.75% in the data set on NAMALVA [9]. Further, the result with NAMALVA [7] was Active. In addition, the pIC50 with NAMALVA [3] is 4.71.

For `C=CC(=O)Nc1cccc(Nc2nc(Nc3ccc(OCC(=O)N4CCCC4C(=O)OC)cc3)ncc2Cl)c1` (stereo not drawn), the Activity stood at 8.75% with NAMALVA [6]; 5.83% with NAMALVA [12]; 0.92% in the data set with NAMALVA [14]; 0.82% in the data set with NAMALVA [15]; 7.43% in the data set with NAMALVA [16]; 4.94% in the data set on NAMALVA [17]. Moreover, the Activity is reported as 1.67% in the data set on NAMALVA [8], 13.33% in the data set with NAMALVA [9], 6.96% in the data set with NAMALVA [18] and “Non-Toxic” with PBMC. For the same molecule, in data set [10], the inhibition entry is “Dose-dependent effect”. Also, the “Ratio IC50” value in the data set with NAMALVA [11] is given as 4; in the data set on Raji [13], 3. For the same molecule, the outcome in the data set with NAMALVA [7] was Active. For the same molecule, the pIC50 in data set [1] was below 7.00; with Ramos, 4.71; in data set [2] it was 6.71; in the data set on NAMALVA [3], 5.32; in [4], 8.06; in the data set with Raji [5] it was 5.17.

On to `C=CC(=O)Nc1cccc(Nc2nc(Nc3ccc(OCC(=O)NCC(=O)O)cc3)ncc2Cl)c1`, for which the negative logarithm of the IC50 (pIC50) in data set [1] was below 7.00; with Ramos, below 4.40; in [2] it was below 6.30; with NAMALVA [3], below 4.40; in data set [4] it was 7.95; with Raji [5], below 4.40.

Take `C=CC(=O)Nc1cccc(Nc2nc(Nc3ccc(OCC(=O)NCC(=O)OC)cc3)ncc2Cl)c1`: the negative-log IC50 (pIC50) in data set [1] was below 7.00; in the data set with Ramos, 4.68; in data set [2] it was 6.30; in the data set with NAMALVA [3], 4.77; in [4], 8.19; in the data set with Raji [5], 4.74.

(Values after ChEMBL document CHEMBL4229440, “Novel amino acid-substituted diphenylpyrimidine derivatives as potent BTK inhibitors against B cell lymphoma cell lines” (Bioorg Med Chem, 2018).)
